Source: PubChem (Broad Institute)
The full list was thinned out, with hits kept by preference.
KDM4C inh: blocks human GASC-1 (KDM4C) demethylase activity; Q9H3R0; GST-KDM4C 2-372, H3K9me3 peptide, LANCE TR-FRET; inhibition, % at 12.5 µM; hit rate 0.15% among 96,000; AID 720574;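 active = mean replicate inhibition above about 25%, with at least 55% of replicates also reaching it, limit read from the data, passing the limit was not always enough; inconclusive = only one of those two conditions met; inactive = neither condition met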
Target sequence (Q9H3R0 2-372 limits assumed): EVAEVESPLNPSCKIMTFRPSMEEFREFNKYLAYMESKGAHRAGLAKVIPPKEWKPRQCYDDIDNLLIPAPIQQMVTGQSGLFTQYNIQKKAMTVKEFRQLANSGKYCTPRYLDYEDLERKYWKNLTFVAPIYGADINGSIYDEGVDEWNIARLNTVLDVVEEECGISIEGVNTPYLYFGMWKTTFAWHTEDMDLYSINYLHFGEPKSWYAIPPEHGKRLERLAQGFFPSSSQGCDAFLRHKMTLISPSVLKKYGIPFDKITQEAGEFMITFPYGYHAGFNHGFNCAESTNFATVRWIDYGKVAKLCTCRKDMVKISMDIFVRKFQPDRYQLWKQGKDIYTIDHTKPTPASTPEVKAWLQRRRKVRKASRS
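Material: GST-tagged GASC-1 (JMJD2C) catalytic fragment, aa 2-372. Input: enzyme final amount 10 nM. Medium: HEPES buffer, pH 7.5, plus ascorbate. Reagent: H3K9me3 peptide substrate, Fe(II), 2-oxoglutarate. Doses: single dose. Times: reaction 30 min RT, detection step 1 h RT. Measured by: LANCE TR-FRET. Evaluation: Fall in 671/618 emission ratio as inhibition.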
T cruzi growth-1: blocks T. cruzi growth in NIH3T3 culture | T. cruzi beta-gal in NIH3T3, GalScreen luminescence, 90 h | inhibition, % at 8.34 µM | hit rate 5.9% among 77,000;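 active = mean inhibition above about 93%, with at least 55% of replicates each passing it, limit read from the data, passing the limit was not always enough; inconclusive = only one of those two conditions holds; inactive = neither condition holds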
IDH1 mut inh: inhibitors of human IDH1 R132H; O75874; IDH1 R132H reductase, diaphorase/resazurin fluorescence, 60 min; inhibition, % at 10 µM; hit rate 0.18% among 70,000; in the data active = inhibition above about 34%; inconclusive = no clear call, values can overlap the other calls; inactive = below about 11%
T cruzi growth-2: Trypanosoma cruzi proliferation inhibition; hit rate 72% among 5,600; inhibition, % at 8.35 µM; shares compounds with T cruzi growth-1; T. cruzi beta-gal in NIH3T3, GalScreen luminescence, 90 h;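 active = mean replicate inhibition above about 95% and at least 55% of replicates individually reaching it, limit read from the data; inconclusive = only one of the two criteria is met; inactive = neither criterion is met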
T cruzi growth-3: Trypanosoma cruzi proliferation inhibition; hit rate 21% among 5,600; shares compounds with T cruzi growth-1; inhibition, % at 2.09 µM; T. cruzi beta-gal in NIH3T3, GalScreen luminescence, 90 h;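 active = mean inhibition above about 95%, with at least 55% of replicates also reaching it, limit read from the data; inconclusive = meets just one of the two conditions; inactive = meets neither condition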
3T3 cytotox: NIH/3T3 (mouse) viability loss | cytotoxicity (signal decrease), % at 8.35 µM | AID 651742 | hit rate 14% among 5,600 | NIH/3T3 viability, CellTiter-Glo ATP luminescence, 90 h | shares compounds with T cruzi growth-1;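 active = mean signal decrease across replicates above about 35% based on untreated-well scatter, with enough replicates individually passing, limit read from the data; inconclusive = no rule stated though some were filed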
NIH3T3 tox 2: cytotoxicity in mouse NIH/3T3 fibroblasts. shares compounds with T cruzi growth-1. AID 651744. NIH/3T3 viability, CellTiter-Glo ATP luminescence, 90 h. hit rate 56% among 5,600. inhibition, % at 24.9 µM;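 active = mean loss of cell viability signal at or above a set limit, and enough replicates individually reaching it; inconclusive = meets only the mean limit or only the replicate share; inactive = meets neither condition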
A number is an active result; i = inactive; ? = inconclusive; nt = not tested or not shown.

SMILES	KDM4C inh	T cruzi growth-1	IDH1 mut inh	T cruzi growth-2	T cruzi growth-3	3T3 cytotox	NIH3T3 tox 2
N#Cc1ccccc1OCCCn1cnc2ccccc21	nt	nt	i	nt	nt	nt	nt
COc1ccc(C(=O)CSc2nnc(-c3ccccc3Cl)n2C)cc1OC	nt	nt	i	nt	nt	nt	nt
C[C@@H]1CN([C@H](C)CO)C(=O)c2cccc(NC(=O)Nc3ccc(C(F)(F)F)cc3)c2O[C@@H]1CN(C)C(=O)Nc1cccc2ccccc12	i	i	i	nt	nt	nt	nt
C[C@@H]1CN([C@H](C)CO)S(=O)(=O)c2ccc(C#CC3CC3)cc2O[C@H]1CN(C)Cc1ccccc1	i	127	i	95	i	?	105
C[C@@H]1CN([C@H](C)CO)S(=O)(=O)c2ccc(/C=C/c3ccccc3)cc2O[C@@H]1CN(C)C(=O)c1ccccc1	nt	123	i	105	i	79	79
N#C[C@H]1[C@@H](c2ccccc2)[C@H](CO)N1S(=O)(=O)c1cccc(F)c1	i	i	nt	nt	nt	nt	nt
CCCN(C)C[C@H]1OCCCC[C@@H](C)Oc2ccc(NS(C)(=O)=O)cc2C(=O)N([C@H](C)CO)C[C@@H]1C	i	i	nt	nt	nt	nt	nt
CN(C)C(=O)c1ccc(-c2ccc([C@H]3[C@@H](CO)N4CCCCN(C(=O)C5CCC5)C[C@@H]34)cc2)cc1	nt	106	nt	102	i	i	i
N#C[C@H]1[C@H](c2ccccc2)[C@@H](CO)N1S(=O)(=O)c1cccc(F)c1	i	i	nt	nt	nt	nt	nt
Cc1sc2ncn(CC(=O)Nc3cccc(Cl)c3C)c(=O)c2c1-c1ccccc1	nt	nt	i	nt	nt	nt	nt
C[C@@H]1CCCCO[C@H](CN(C)S(=O)(=O)c2cccs2)[C@H](C)CN([C@H](C)CO)C(=O)c2cc(NS(=O)(=O)c3ccc(Cl)cc3)ccc2O1	i	99	nt	102	114	i	i
CN1C2=C(C(=O)CC(C)(C)C2)C(c2ccccc2OCC(=O)Nc2ccc(F)cc2)C2=C1CC(C)(C)CC2=O	nt	nt	i	nt	nt	nt	nt
CC(C)CC#Cc1ccc2c(c1)O[C@H](CN(C)Cc1ccccc1F)[C@@H](C)CN([C@H](C)CO)S2(=O)=O	i	i	i	nt	nt	nt	nt
CN(C)CC(=O)N1[C@H](C#N)[C@@H](c2ccc(C#CC3CCCC3)cc2)[C@@H]1CO	i	?	nt	i	i	i	105
CC(=O)c1cccc(NC(=O)Nc2cccc(S(=O)(=O)N3CCOCC3)c2)c1	nt	nt	i	nt	nt	nt	nt
Cc1ccccc1S(=O)(=O)N1CC[C@@H]2[C@H](CO)Nc3ccc(-c4ccccc4)cc3[C@@H]21	i	107	nt	102	?	i	104
CO[C@H](CN(C)S(=O)(=O)c1cccc(Cl)c1)[C@@H](C)CN([C@@H](C)CO)S(=O)(=O)c1ccc(Cl)cc1	i	i	i	nt	nt	nt	nt
C[C@H](CO)N1C[C@H](C)[C@@H](CN(C)Cc2ccncc2)Oc2c(NC(=O)c3ccncc3)cccc2C1=O	i	i	i	nt	nt	nt	nt
COc1ccccc1NC(=O)c1c(NC(=O)Cc2ccc([N+](=O)[O-])cc2)sc(C)c1C	nt	nt	i	nt	nt	nt	nt
O=[N+]([O-])c1cccc(CSc2nnc(-c3ccco3)n2-c2ccccc2)c1	nt	nt	i	nt	nt	nt	nt
C[C@@H]1CCCCO[C@H](CN(C)Cc2ccc(C(=O)O)cc2)[C@H](C)CN([C@H](C)CO)C(=O)c2cc(NC(=O)Nc3cccc4ccccc34)ccc2O1	i	i	i	nt	nt	nt	nt
C[C@@H]1CN([C@@H](C)CO)C(=O)c2cc(NC(=O)Nc3cccc4ccccc34)ccc2O[C@@H](C)CCCCO[C@@H]1CN(C)Cc1ccccc1	i	116.3	nt	110.1	101.1	i	?
COCC#Cc1ccc2c(c1)O[C@H](CN(C)S(=O)(=O)c1cccc(OC)c1)[C@@H](C)CN([C@@H](C)CO)S2(=O)=O	i	i	i	nt	nt	nt	nt
COc1cc(OC)c(NC(=O)CSc2nnc(-c3ccccc3)n2C)cc1Cl	nt	nt	i	nt	nt	nt	nt
C/C=C/c1ccc2c(c1)O[C@H](CN(C)C(=O)c1ccccc1)[C@@H](C)CN([C@@H](C)CO)S2(=O)=O	i	nt	i	nt	nt	nt	nt
SMILES	KDM4C inh	T cruzi growth-1	IDH1 mut inh	T cruzi growth-2	T cruzi growth-3	3T3 cytotox	NIH3T3 tox 2
C[C@@H]1CN([C@H](C)CO)C(=O)c2cc(NC(=O)Nc3cccc4ccccc34)ccc2O[C@@H](C)CCCCO[C@H]1CN(C)Cc1ccccc1	i	111.5	i	i	104.5	i	106.7
CN1C(=O)c2cc(NC(=O)c3ccc(F)c(F)c3)ccc2OC[C@H]2O[C@@H](CC(=O)N[C@@H]3CCN(Cc4ccccc4)C3)CC[C@@H]21	i	98	nt	i	i	i	i
C[C@@H]1CN([C@H](C)CO)S(=O)(=O)c2ccc(/C=C/c3ccccc3)cc2O[C@@H]1CN(C)C(=O)c1ccncc1	i	i	i	nt	nt	nt	nt
Cc1cc2c(CO)cc(SCC(O)C(=O)O)cc2o1 (centres undefined)	nt	nt	i	nt	nt	nt	nt
CO[C@@H](CN(C)S(=O)(=O)c1ccc(F)cc1)[C@@H](C)CN(Cc1ccccc1Cl)[C@H](C)CO	i	107.2	i	i	i	i	?
c1coc(CNc2nc3ccccc3n2CCN2CCCCC2)c1	nt	nt	i	nt	nt	nt	nt
COc1ccccc1S(=O)(=O)N1CC[C@@H]2[C@H]1c1cc(-c3ccccc3F)ccc1N[C@@H]2CO	i	102	nt	97	i	i	i
O[C@]12CO[C@H](c3ccc4c(c3)OCO4)[C@H]1CO[C@@H]2c1ccc2c(c1)OCO2	nt	nt	i	nt	nt	nt	nt
Cc1ccc(NC(=O)Cn2cnc3sc(C(=O)OC(C)C)c(C)c3c2=O)cc1	nt	nt	i	nt	nt	nt	nt
CNC[C@@H]1Oc2cc(C#Cc3ccccc3OC)ccc2S(=O)(=O)N([C@@H](C)CO)C[C@H]1C	i	105	i	104	i	i	104
O=C(C[C@H]1CC[C@@H]2[C@H](COC[C@@H](O)CN2S(=O)(=O)c2ccc(F)cc2)O1)NCCN1CCCCC1	i	114.5	nt	i	i	i	i
Cc1cccc(S(=O)(=O)N2CCCCN3[C@H](CO)[C@@H](c4ccc(C#C[C@H](C)O)cc4)[C@@H]3C2)c1	i	i	nt	nt	nt	nt	nt
Cc1ccc(C(=O)Nc2ccccc2C(=O)NCc2ccco2)cc1[N+](=O)[O-]	nt	nt	i	nt	nt	nt	nt
CCn1c(SCC(=O)c2cccc([N+](=O)[O-])c2)nnc1-c1ccco1	nt	nt	i	nt	nt	nt	nt
C[C@H](CO)N1C[C@H](C)[C@H](CN(C)Cc2cccc(C(F)(F)F)c2)Oc2ncc(-c3ccccc3)cc2C1=O	i	119	i	99	i	i	i
CC1CCc2c(sc3ncnc(SCC(=O)Nc4ccc5c(c4)OCCO5)c23)C1 (centres undefined)	nt	nt	i	nt	nt	nt	nt
